Among the data in ChEMBL document CHEMBL5038678, “Stereochemical Effects on the Antimicrobial Properties of Tetrasubstituted 2,5-Diketopiperazines” (ACS Med Chem Lett, 2022) are MIC and CC50 values, retold here.

≈ marks a conversion by molar mass, not a printed value. Where a SMILES comes first, the peptide text is derived from it. Bridges are numbered along the chain shown (N, C = ends). [ ]: non-standard residue; d: D form. The star is where a group is joined. X1 = CC[C@H](C)CCCCC(=O)*; Dab = NCC[C@H](N)C(=O)O

One data set relates to Streptococcus pyogenes. The data set can be described thus: Antibacterial activity against macrolide- and tetracycline-resistant Streptococcus pyogenes HKU16 assessed as reduction in bacterial growth after 18 hrs by CLSI based broth microdilution assay. The format is functional. Put shortly:
(§1)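 CLSI broth microdilution for MIC (with MBC) in polypropylene microtiter plates, inoculum ~5 × 10^5 CFU/mL. Run independently on three occasions. The reported MIC is the lowest concentration on which all three biological replicates agreed.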

The subject of data set [1] is Staphylococcus aureus. Put plainly: Antibacterial activity against methicillin-resistant Staphylococcus aureus USA 300 assessed as reduction in bacterial growth after 18 hrs by CLSI based broth microdilution assay. The format is functional. Put shortly:
as §1

The test system of data set [2] is Staphylococcus aureus. Put plainly: Antibacterial activity against Staphylococcus aureus ATCC 25923 assessed as reduction in bacterial growth after 18 hrs by CLSI based broth microdilution assay. The format is functional. Put shortly:
as §1

In the next data set the test system is Pseudomonas aeruginosa. The data set can be described thus: Antibacterial activity against Pseudomonas aeruginosa SVB-B9 assessed as reduction in bacterial growth after 18 hrs by CLSI based broth microdilution assay. The format is functional.
Another data set has as its system Streptococcus pneumoniae. Put plainly: Antibacterial activity against Streptococcus pneumoniae ATCC 49619 assessed as reduction in bacterial growth after 18 hrs by CLSI based broth microdilution assay. The format is functional.
A further data set concerns Enterococcus faecium. The data set can be described thus: Antibacterial activity against vancomycin-resistant Enterococcus faecium RBWH1 assessed as reduction in bacterial growth after 18 hrs by CLSI based broth microdilution assay. Particulars: RBWH1, 18 h.
For data set [3], the system named is Escherichia coli. Put plainly: Antibacterial activity against Escherichia coli ATCC 25922 assessed as reduction in bacterial growth after 18 hrs by CLSI based broth microdilution assay. Type of data set: functional. Put shortly: as §1
Data set [4] relates to Escherichia coli. The data set can be described thus: Antibacterial activity against multi-drug resistant Escherichia coli MS8345 assessed as reduction in bacterial growth after 18 hrs by CLSI based broth microdilution assay. The format is functional. Put shortly: as §1
A further data set relates to Candida albicans. The data set can be described thus: Antifungal activity against Candida albicans SC5314 assessed as reduction in fungal growth incubated for 48 hrs by CLSI based broth microdilution assay. The format is functional. Put shortly: (§2)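 Yeast susceptibility by CLSI broth microdilution (M27), final inoculum 0.5 × 10^3 to 2.5 × 10^3 CFU/mL. Run independently on three occasions; MIC reported as the lowest concentration giving agreement across all three biological replicates.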

Data set [5] in a line: Cytotoxicity against NHDF cells assessed as reduction in cell viability measured after 24 hrs by MTT assay. Type of data set: toxicity, cell-based. Particulars: human, read-out: LD50. Put shortly:
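Adherent normal human dermal fibroblasts were read by MTT against a DMSO vehicle control. Viability is expressed as percent of untreated controls. At least three independent biological replicates were run, with each concentration in technical duplicate.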

The next data set has as its system Aspergillus fumigatus. Put plainly: Antifungal activity against Aspergillus fumigatus SVB-F136 assessed as fungal growth inhibition after 48 hrs by CLSI protocol based microbroth dilution method. Type of data set: functional. Put shortly:
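Filamentous fungus tested by CLSI broth microdilution with final inoculum 0.4 × 10^4 to 5 × 10^4 CFU/mL. Three independent biological replicates; MIC is the lowest concentration at which all three agreed.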

Another data set has as its system Cyberlindnera jadinii. Put plainly: Antifungal activity against Candida utilis SVB-Y1 assessed as reduction in fungal growth after 48 hrs by CLSI based broth microdilution assay. To be noted: Williopsis jadinii. Type of data set: functional. Put shortly:
as §2

For data set [6], the system named is Acinetobacter baumannii. Put plainly: Antibacterial activity against multi-drug resistant Acinetobacter baumannii AB5075 assessed as reduction in bacterial growth after 18 hrs by CLSI based broth microdilution assay. Type of data set: functional. Put shortly: as §1
The subject of data set [7] is Acinetobacter baumannii. The data set can be described thus: Antibacterial activity against Acinetobacter baumannii ATCC 19606 assessed as reduction in bacterial growth after 18 hrs by CLSI based broth microdilution assay. Type of data set: functional.
In the next data set the test system is Enterococcus faecalis. The data set can be described thus: Antibacterial activity against Enterococcus faecalis ATCC 29212 assessed as reduction in bacterial growth after 18 hrs by CLSI based broth microdilution assay. The format is functional. Put shortly: as §1
The next data set deals with Klebsiella pneumoniae. Put plainly: Antibacterial activity against Klebsiella pneumoniae MS6671 assessed as reduction in bacterial growth after 18 hrs by CLSI based broth microdilution assay. The format is functional.

On to `N=C(N)NCCC[C@@H]1C(=O)N(Cc2ccc(-c3ccccc3)cc2)[C@@H](CCCNC(=N)N)C(=O)N1Cc1ccc(-c2ccccc2)cc1`, for which the MIC in the data set with Streptococcus pyogenes came out at 16 µM (≈ 10.3 µg/mL); with Staphylococcus aureus [1], 4 µM (≈ 2.58 µg/mL); in the data set on Staphylococcus aureus [2], 4 µM (≈ 2.58 µg/mL); in the data set with Pseudomonas aeruginosa, 64 µM (≈ 41.3 µg/mL); in the data set with Streptococcus pneumoniae, 16 µM (≈ 10.3 µg/mL); in the data set with Enterococcus faecium, 8 µM (≈ 5.16 µg/mL). For the same compound, the MIC is 64 µM (≈ 41.3 µg/mL) with Escherichia coli [3]; > 64 µM in the data set on Escherichia coli [4]; 8 µM (≈ 5.16 µg/mL) in the data set on Candida albicans; 64 µM (≈ 41.3 µg/mL) in the data set on Aspergillus fumigatus; 2 µM (≈ 1.29 µg/mL) in the data set with Cyberlindnera jadinii; > 64 µM in the data set on Acinetobacter baumannii [6]. Moreover, the MIC is > 64 µM with Acinetobacter baumannii [7], 16 µM (≈ 10.3 µg/mL) in the data set on Enterococcus faecalis and > 64 µM in the data set on Klebsiella pneumoniae. The CC50 at 24 h in [5] is 175 µM.

For `N=C(N)NCCC[C@H]1C(=O)N(Cc2ccc(-c3ccccc3)cc2)[C@@H](CCCNC(=N)N)C(=O)N1Cc1ccc(-c2ccccc2)cc1`, the MIC was 8 µM (≈ 5.16 µg/mL) in the data set with Streptococcus pyogenes; 4 µM (≈ 2.58 µg/mL) in the data set with Staphylococcus aureus [1]; 4 µM (≈ 2.58 µg/mL) in the data set with Staphylococcus aureus [2]; 8 µM (≈ 5.16 µg/mL) in the data set on Pseudomonas aeruginosa; 8 µM (≈ 5.16 µg/mL) in the data set with Streptococcus pneumoniae; 8 µM (≈ 5.16 µg/mL) in the data set with Enterococcus faecium. Moreover, the MIC came out at 8 µM (≈ 5.16 µg/mL) in the data set on Escherichia coli [3]; 8 µM (≈ 5.16 µg/mL) in the data set on Escherichia coli [4]; 4 µM (≈ 2.58 µg/mL) in the data set on Candida albicans; 8 µM (≈ 5.16 µg/mL) with Aspergillus fumigatus; 4 µM (≈ 2.58 µg/mL) in the data set on Cyberlindnera jadinii; 16 µM (≈ 10.3 µg/mL) in the data set with Acinetobacter baumannii [6]. Also, the MIC in the data set with Acinetobacter baumannii [7] is 64 µM (≈ 41.3 µg/mL); in the data set with Enterococcus faecalis it was 2 µM (≈ 1.29 µg/mL); in the data set with Klebsiella pneumoniae it was 32 µM (≈ 20.6 µg/mL). The CC50 at 24 h in data set [5] stood at 63 µM.

With `N=C(N)NCCC[C@H]1C(=O)N(Cc2ccccc2)[C@@H](CCCNC(=N)N)C(=O)N1Cc1ccccc1`, the MIC was 64 µM (≈ 31.5 µg/mL) in the data set with Streptococcus pyogenes; > 64 µM in the data set on Staphylococcus aureus [1]; > 64 µM with Staphylococcus aureus [2]; > 64 µM with Pseudomonas aeruginosa; > 64 µM with Streptococcus pneumoniae; > 64 µM in the data set with Enterococcus faecium. The MIC with Escherichia coli [3], in the data set with Escherichia coli [4], in the data set on Candida albicans, in the data set on Aspergillus fumigatus, in the data set with Cyberlindnera jadinii and with Acinetobacter baumannii [6] was > 64 µM throughout. Moreover, the MIC in the data set with Acinetobacter baumannii [7], in the data set on Enterococcus faecalis and in the data set with Klebsiella pneumoniae was > 64 µM each time. The CC50 at 24 h in data set [5] was > 512 µM.

`N=C(N)NCCC[C@@H]1C(=O)N(Cc2ccc(-c3ccccc3)cc2)[C@H](CCCNC(=N)N)C(=O)N1Cc1ccc(-c2ccccc2)cc1`: the MIC in the data set on Streptococcus pyogenes was 8 µM (≈ 5.16 µg/mL); with Staphylococcus aureus [1], 4 µM (≈ 2.58 µg/mL); in the data set with Staphylococcus aureus [2], 4 µM (≈ 2.58 µg/mL); in the data set with Pseudomonas aeruginosa, 8 µM (≈ 5.16 µg/mL); in the data set on Streptococcus pneumoniae, 8 µM (≈ 5.16 µg/mL); in the data set with Enterococcus faecium, 4 µM (≈ 2.58 µg/mL). Besides, the MIC is 8 µM (≈ 5.16 µg/mL) in the data set on Escherichia coli [3]; 16 µM (≈ 10.3 µg/mL) with Escherichia coli [4]; 2 µM (≈ 1.29 µg/mL) in the data set with Candida albicans; 8 µM (≈ 5.16 µg/mL) in the data set with Aspergillus fumigatus; 4 µM (≈ 2.58 µg/mL) in the data set on Cyberlindnera jadinii; 32 µM (≈ 20.6 µg/mL) in the data set with Acinetobacter baumannii [6]. Moreover, the MIC worked out at 64 µM (≈ 41.3 µg/mL) in the data set with Acinetobacter baumannii [7], 4 µM (≈ 2.58 µg/mL) with Enterococcus faecalis and 64 µM (≈ 41.3 µg/mL) in the data set with Klebsiella pneumoniae. For the same compound, the CC50 at 24 h in data set [5] is 99 µM.

Take `NCCC[C@H]1C(=O)N(Cc2ccc(-c3ccccc3)cc2)[C@@H](CCCN)C(=O)N1Cc1ccc(-c2ccccc2)cc1`: the MIC with Streptococcus pyogenes is 8 µM (≈ 4.49 µg/mL); in the data set with Staphylococcus aureus [1] it was 4 µM (≈ 2.24 µg/mL); in the data set with Staphylococcus aureus [2], 4 µM (≈ 2.24 µg/mL); with Streptococcus pneumoniae, 8 µM (≈ 4.49 µg/mL); with Enterococcus faecium, 8 µM (≈ 4.49 µg/mL); in the data set with Escherichia coli [3], 16 µM (≈ 8.97 µg/mL). For the same compound, the MIC turned out to be 16 µM (≈ 8.97 µg/mL) with Escherichia coli [4]; 64 µM (≈ 35.9 µg/mL) in the data set on Candida albicans; 32 µM (≈ 17.9 µg/mL) in the data set with Aspergillus fumigatus; 32 µM (≈ 17.9 µg/mL) with Cyberlindnera jadinii; 32 µM (≈ 17.9 µg/mL) with Acinetobacter baumannii [6]; 64 µM (≈ 35.9 µg/mL) in the data set with Acinetobacter baumannii [7]. Further, the minimum inhibitory concentration (MIC) with Enterococcus faecalis and in the data set on Klebsiella pneumoniae was 8 µM (≈ 4.49 µg/mL) each time. Besides, the CC50 at 24 h in data set [5] stood at 30 µM.

As for `CC[C@H](C)CCCCC(=O)N[C@@H](CCN)C(=O)N[C@H](C(=O)N[C@@H](CCN)C(=O)N[C@H]1CCNC(=O)[C@H]([C@@H](C)O)NC(=O)[C@H](CCN)NC(=O)[C@H](CCN)NC(=O)[C@H](CC(C)C)NC(=O)[C@@H](Cc2ccccc2)NC(=O)[C@H](CCN)NC1=O)[C@@H](C)O` (X1-[Dab]T[Dab][Dab][Dab][dF]L[Dab][Dab]T; lactam 4-C), the minimum inhibitory concentration (MIC) in the data set with Streptococcus pyogenes was 32 µM (≈ 38.5 µg/mL); in the data set with Staphylococcus aureus [1], 32 µM (≈ 38.5 µg/mL); in the data set with Staphylococcus aureus [2], 64 µM (≈ 77 µg/mL); in the data set on Streptococcus pneumoniae it was 8 µM (≈ 9.63 µg/mL); in the data set on Enterococcus faecium it was > 64 µM; in the data set with Escherichia coli [3], 0.25 µM (≈ 0.301 µg/mL). Also, the MIC is 4 µM (≈ 4.81 µg/mL) in the data set on Escherichia coli [4]; 0.25 µM (≈ 0.301 µg/mL) in the data set on Acinetobacter baumannii [6]; 1 µM (≈ 1.2 µg/mL) with Acinetobacter baumannii [7]; 8 µM (≈ 9.63 µg/mL) in the data set with Enterococcus faecalis; 16 µM (≈ 19.3 µg/mL) in the data set on Klebsiella pneumoniae. Besides, the CC50 at 24 h in [5] was > 512 µM.

As for `CC1(C)S[C@@H]2[C@H](NC(=O)[C@H](N)c3ccc(O)cc3)C(=O)N2[C@H]1C(=O)O` [AMOXICILLIN], the MIC in the data set with Streptococcus pyogenes was 0.25 µM (≈ 0.0914 µg/mL); in the data set with Staphylococcus aureus [1] it was > 64 µM; in the data set with Staphylococcus aureus [2], 1 µM (≈ 0.365 µg/mL); in the data set with Pseudomonas aeruginosa it was > 64 µM; in the data set on Streptococcus pneumoniae, 0.5 µM (≈ 0.183 µg/mL); in the data set with Enterococcus faecium it was 64 µM (≈ 23.4 µg/mL). In addition, the MIC in the data set with Escherichia coli [3] is 16 µM (≈ 5.85 µg/mL); with Enterococcus faecalis it was 8 µM (≈ 2.92 µg/mL). In addition, the CC50 at 24 h in [5] is > 512 µM.

`C[C@@H]1[C@H](O)[C@@H](C)/C=C/C=C/C=C/C=C/C=C/C=C/C=C/[C@H](O[C@@H]2O[C@H](C)[C@@H](O)[C@H](N)[C@@H]2O)C[C@@H]2O[C@](O)(C[C@@H](O)C[C@@H](O)[C@H](O)CC[C@@H](O)C[C@@H](O)CC(=O)O[C@H]1C)C[C@H](O)[C@H]2C(=O)O` [AMPHOTERICIN B]: the minimal inhibitory concentration (MIC) stood at 1 µM (≈ 0.924 µg/mL) with Candida albicans, 4 µM (≈ 3.7 µg/mL) in the data set on Aspergillus fumigatus and 2 µM (≈ 1.85 µg/mL) in the data set with Cyberlindnera jadinii.
